≈ marks a conversion by molar mass, not a printed value.

Results on 11 compounds are retold here after ChEMBL document CHEMBL5096186, “Design, Synthesis, and Biological Evaluation of Novel Pyrimido[4,5-b]indole Derivatives Against Gram-Negative Multidrug-Resistant Pathogens” (J Med Chem, 2021).

The test system of data set [1] is Escherichia coli. Put plainly: Antibacterial activity against Escherichia coli ATCC 35218 strains 15 1 to 3 assessed as reduction in bacterial growth incubated for 18 to 20 hrs by CLSI based microdilution method. The data set is classed as functional. Conditions: time 18-20 hrs. In outline:
(§1)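 CLSI broth microdilution. Compounds in DMSO (levofloxacin and meropenem in water), serial twofold dilutions in broth, 64 to 0.008 μg/mL. […] Results reported as MIC ranges across strains.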
A general note: In broth dilution the organism is exposed to a series of concentrations in liquid medium.

Data set [2] has as its system Pseudomonas aeruginosa. Put plainly: Antibacterial activity against multidrug resistant Pseudomonas aeruginosa strains 15 1 to 3 assessed as reduction in bacterial growth incubated for 18 to 20 hrs by CLSI based microdilution method. Conditions: time 18-20 hrs. The data set is classed as functional. In outline:
(§2)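 Broth microdilution per CLSI. Compounds dissolved in DMSO (levofloxacin and meropenem in water) as 64 μg/mL stock, then serial twofold dilutions in broth giving 64 to 0.008 μg/mL. […] Clinical isolates tested as several strains per group; racemic GP-1 served as positive control; values given as MIC ranges.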

The subject of data set [3] is Escherichia coli. The data set can be described thus: Antibacterial activity against ESBL-producing Escherichia coli ATCC 35218 strains 15 1 to 3 assessed as reduction in bacterial growth incubated for 18 to 20 hrs by CLSI based microdilution method. Format: functional. Conditions: time 18-20 hrs. In outline:
as §1

The test system of data set [4] is Staphylococcus epidermidis. Put plainly: Antibacterial activity against methicillin-sensitive Staphylococcus epidermidis strains 15 1 to 4 assessed as reduction in bacterial growth incubated for 18 to 20 hrs by CLSI based microdilution method. Format: functional. Conditions: time 18-20 hrs. The method in brief:
as §2

Data set [5] relates to Staphylococcus aureus. Put plainly: Antibacterial activity against methicillin-sensitive Staphylococcus aureus strains 15 1 to 4 assessed as reduction in bacterial growth incubated for 18 to 20 hrs by CLSI based microdilution method. Format: functional. Conditions: time 18-20 hrs. In outline: as §2
Data set [6] deals with Staphylococcus aureus. Put plainly: Antibacterial activity against methicillin-resistant Staphylococcus aureus strains 15 1 to 4 assessed as reduction in bacterial growth incubated for 18 to 20 hrs by CLSI based microdilution method. The data set is classed as functional. Conditions: time 18-20 hrs. In outline:
as §2

The subject of data set [7] is Pseudomonas aeruginosa. Put plainly: Antibacterial activity against wild type Pseudomonas aeruginosa ATCC 27853 assessed as reduction in bacterial growth incubated for 18 to 20 hrs by CLSI based microdilution method. Format: functional. Conditions: time 18-20 hrs. The method in brief:
as §1

Data set [8] deals with Escherichia coli. The data set can be described thus: Antibacterial activity against multidrug resistant wild type Escherichia coli NCTC 13353 assessed as reduction in bacterial growth incubated for 18 to 20 hrs by CLSI based microdilution method. Format: functional. The settings on record: time 18-20 hrs. In outline:
as §2

For data set [9], the system named is Acinetobacter baumannii. Put plainly: Antibacterial activity agains OXA23-producing multidrug resistant Acinetobacter baumannii assessed as reduction in bacterial growth incubated for 18 to 20 hrs by CLSI based microdilution method. Format: functional. The settings on record: time 18-20 hrs. The method in brief: as §2
The test system of data set [10] is Pseudomonas aeruginosa. The data set can be described thus: Antibacterial activity against IMP4-producing multidrug resistant Pseudomonas aeruginosa assessed as reduction in bacterial growth incubated for 18 to 20 hrs by CLSI based microdilution method. The settings on record: time 18-20 hrs. The data set is classed as functional. In outline: as §2
The test system of data set [11] is Escherichia coli. The data set can be described thus: Antibacterial activity against ESBL-producing multidrug resistant Escherichia coli assessed as reduction in bacterial growth incubated for 18 to 20 hrs by CLSI based microdilution method. The data set is classed as functional. The settings on record: time 18-20 hrs. In outline: as §2
Data set [12] deals with Klebsiella pneumoniae. The data set can be described thus: Antibacterial activity agains wild type Klebsiella pneumoniae ATCC BAA-2470 assessed as reduction in bacterial growth incubated for 18 to 20 hrs by CLSI based microdilution method. Format: functional. The settings on record: time 18-20 hrs. The method in brief: as §2
The test system of data set [13] is Klebsiella pneumoniae. Put plainly: Antibacterial activity against KPC2-producing multidrug resistant Klebsiella pneumoniae assessed as reduction in bacterial growth incubated for 18 to 20 hrs by CLSI based microdilution method. The data set is classed as functional. The settings on record: time 18-20 hrs. The method in brief:
as §2

Data set [14] has as its system Klebsiella pneumoniae. Put plainly: Antibacterial activity agains wild type Klebsiella pneumoniae ATCC BAA-1705 assessed as reduction in bacterial growth incubated for 18 to 20 hrs by CLSI based microdilution method. Format: functional. Conditions: time 18-20 hrs. In outline: as §1
Data set [15] deals with Escherichia coli. The data set can be described thus: Antibacterial activity against multidrug resistant wild type Escherichia coli ATCC BAA-2340 assessed as reduction in bacterial growth incubated for 18 to 20 hrs by CLSI based microdilution method. The settings on record: time 18-20 hrs. The data set is classed as functional. In outline:
as §2

In data set [16] the test system is Acinetobacter baumannii. Put plainly: Antibacterial activity against wild type Acinetobacter baumannii NCTC 13304 assessed as reduction in bacterial growth incubated for 18 to 20 hrs by CLSI based microdilution method. The data set is classed as functional. The settings on record: time 18-20 hrs. In outline:
as §2

In data set [17] the target is hERG (KCNH2) potassium channel (Homo sapiens, UniProt Q12809). The data set can be described thus: Inhibition of hERG potassium channel assessed as maximum inhibition rate at 40 uM at -80 mV holding potential incubated for 120 seconds by whole cell-automated voltage clamp analysis assay relative to control. The settings on record: time 120 sec. The data set is classed as toxicity. In outline:
(§3)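 Automated whole-cell patch clamp, holding potential −80 mV. Voltage protocol applied every 20 s. Baseline set with external solution containing 0.1% DMSO and stabilised 3 min. Compound applied until steady state, at least 3 min, then washout. Maximum tested concentration 40 μM, or 3 μM for cisapride as positive control.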

The target of data set [18] is Voltage-gated inwardly rectifying potassium channel KCNH2 (Homo sapiens, UniProt Q12809). The data set can be described thus: Inhibition of hERG potassium channel assessed as […] at -80 mV holding potential incubated for 120 seconds by whole cell-automated voltage clamp analysis assay. The data set is classed as toxicity. The method in brief:
as §3

hERG (KCNH2) potassium channel, sequence (Q12809 whole entry): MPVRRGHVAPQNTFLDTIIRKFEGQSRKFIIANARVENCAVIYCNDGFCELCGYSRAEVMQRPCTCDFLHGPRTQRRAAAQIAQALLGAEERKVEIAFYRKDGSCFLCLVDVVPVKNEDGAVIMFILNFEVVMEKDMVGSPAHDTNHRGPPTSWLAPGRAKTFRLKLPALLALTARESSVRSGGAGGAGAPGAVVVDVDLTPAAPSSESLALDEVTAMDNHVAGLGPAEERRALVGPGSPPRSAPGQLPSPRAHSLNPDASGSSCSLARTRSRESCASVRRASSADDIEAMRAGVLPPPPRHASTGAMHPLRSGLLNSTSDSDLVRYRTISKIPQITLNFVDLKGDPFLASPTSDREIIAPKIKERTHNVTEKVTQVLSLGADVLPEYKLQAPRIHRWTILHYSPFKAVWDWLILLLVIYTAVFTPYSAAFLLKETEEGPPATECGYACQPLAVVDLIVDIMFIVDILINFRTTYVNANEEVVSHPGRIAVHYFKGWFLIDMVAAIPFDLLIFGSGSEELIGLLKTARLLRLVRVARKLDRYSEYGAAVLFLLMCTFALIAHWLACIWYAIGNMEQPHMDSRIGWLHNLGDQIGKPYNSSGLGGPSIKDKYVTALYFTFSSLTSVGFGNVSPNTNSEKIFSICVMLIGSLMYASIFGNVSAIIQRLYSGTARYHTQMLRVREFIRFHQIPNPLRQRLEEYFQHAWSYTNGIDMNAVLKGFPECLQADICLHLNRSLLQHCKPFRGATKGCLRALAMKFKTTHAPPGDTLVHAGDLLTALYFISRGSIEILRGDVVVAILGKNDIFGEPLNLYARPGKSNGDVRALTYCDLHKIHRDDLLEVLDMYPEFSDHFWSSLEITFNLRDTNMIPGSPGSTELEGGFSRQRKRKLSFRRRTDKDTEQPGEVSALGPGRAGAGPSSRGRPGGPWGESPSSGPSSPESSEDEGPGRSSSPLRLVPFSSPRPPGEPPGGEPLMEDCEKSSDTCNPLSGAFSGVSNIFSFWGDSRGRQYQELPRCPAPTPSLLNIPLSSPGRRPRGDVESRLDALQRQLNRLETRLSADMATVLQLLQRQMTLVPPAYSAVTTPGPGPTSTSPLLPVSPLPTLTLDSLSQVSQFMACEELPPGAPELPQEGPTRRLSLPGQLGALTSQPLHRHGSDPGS
Voltage-gated inwardly rectifying potassium channel KCNH2, sequence (Q12809 whole entry): as above

Regarding `CNc1cc(F)cc2c1[nH]c1nc(Oc3cnc(C)nc3)nc(N3CC(=C(Br)CN)C3)c12`, the MIC in data set [1] was 0.015 µg/mL (≈ 0.03 µM); in data set [2], 2 µg/mL (≈ 4.01 µM); in data set [3], 0.06 µg/mL (≈ 0.12 µM); in [4], < 0.008 µg/mL; in data set [5], < 0.008 µg/mL.
As to `CNc1cc(F)cc2c1[nH]c1nc(Oc3cnc(C)nc3)nc(N3CC(=C(CO)C(C)C)C3)c12`, the MIC was 0.125 µg/mL (≈ 0.27 µM) in data set [1]; ≥ 64 µg/mL in data set [2]; 0.5 µg/mL (≈ 1.08 µM) in data set [3]; < 0.03 µg/mL in [6]; < 0.03 µg/mL in [4]; < 0.008 µg/mL in data set [5].
`CNc1cc(F)cc2c1[nH]c1nc(Oc3cnc(C)nc3)nc(N3CC/C(=C(/F)CN)C3)c12`: the MIC in [1] is 0.06 µg/mL (≈ 0.133 µM); in [2], 2 µg/mL (≈ 4.42 µM); in data set [3] it was 0.125 µg/mL (≈ 0.276 µM); in data set [6], 0.008 µg/mL (≈ 0.0177 µM); in [4], < 0.008 µg/mL; in [5] it was < 0.008 µg/mL.
As for `CCC(CN)=C1CN(c2nc(NS(C)(=O)=O)nc3[nH]c4c(NC)cc(F)cc4c23)C1`, the MIC in data set [1], in data set [2], in [3], in data set [4] and in data set [5] was > 16 µg/mL in each case.
With `[2H]C([2H])([2H])Nc1cc(F)cc2c1[nH]c1nc(Oc3cnc(C(C)O)nc3)nc(N3CC(=C(CC)CN)C3)c12` (stereo not drawn), the MIC turned out to be 8 µg/mL (≈ 16.6 µM) in [7]; 1 µg/mL (≈ 2.08 µM) in data set [8]; 2 µg/mL (≈ 4.15 µM) in data set [9]; 16 µg/mL (≈ 33.2 µM) in data set [10]; 4 µg/mL (≈ 8.31 µM) in data set [11]; 8 µg/mL (≈ 16.6 µM) in [12]. Further, the MIC in [13] is 4 µg/mL (≈ 8.31 µM); in [14] it was 8 µg/mL (≈ 16.6 µM); in data set [15], 2 µg/mL (≈ 4.15 µM); in data set [16] it was 2 µg/mL (≈ 4.15 µM).
Consider `CCC(CN)=C1CN(c2nc(Oc3cnc(C)nc3)nc3[nH]c4c(NC)cc(F)c(F)c4c23)C1`, for which the MIC in data set [1] is 0.5 µg/mL (≈ 1.07 µM); in [2], > 64 µg/mL; in data set [3], 64 µg/mL (≈ 137 µM); in [6] it was 0.25 µg/mL (≈ 0.536 µM); in data set [4] it was < 0.03 µg/mL; in data set [5], 0.25 µg/mL (≈ 0.536 µM).
With `C[C@@H](O)[C@H]1C(=O)N2C(C(=O)O)=C(S[C@@H]3CN[C@H](C(=O)N(C)C)C3)[C@H](C)[C@H]12` [MEROPENEM], the MIC in data set [7] was 1 µg/mL (≈ 2.61 µM); in data set [8], 0.06 µg/mL (≈ 0.156 µM); in data set [9], > 32 µg/mL; in data set [10] it was 8 µg/mL (≈ 20.9 µM); in data set [11] it was 0.25 µg/mL (≈ 0.652 µM); in data set [12] it was 16 µg/mL (≈ 41.7 µM). The MIC is ≥ 64 µg/mL in [13], 16 µg/mL (≈ 41.7 µM) in [14], 4 µg/mL (≈ 10.4 µM) in [15] and > 32 µg/mL in [16].
Turning to `CCC(CO)=C1CN(c2nc(Oc3cnc4ccnn4c3)nc3[nH]c4c(NC)cc(F)cc4c23)C1`, the MIC in data set [1] and in [3] was 0.25 µg/mL (≈ 0.527 µM) in each case.
Turning to `CNc1cc(F)cc2c1[nH]c1nc(Oc3cnc(C)nc3)nc(N3CCC(=C(F)CN)CC3)c12`, the inhibition at 2 min, 40 µM in data set [17] turned out to be 70.4%. Further, the MIC is 0.06 µg/mL (≈ 0.129 µM) in [1]; > 8 µg/mL in data set [2]; 0.5 µg/mL (≈ 1.07 µM) in data set [3]; 0.015 µg/mL (≈ 0.0322 µM) in [6]; < 0.008 µg/mL in data set [4]; 0.015 µg/mL (≈ 0.0322 µM) in data set [5]. Also, the IC50 in data set [18] came out at 18.4 µM.
Turning to `CC(C)(O/N=C(\C(=O)N[C@@H]1C(=O)N2C(C(=O)[O-])=C(C[N+]3(CCNC(=O)c4ccc(O)c(O)c4Cl)CCCC3)CS[C@H]12)c1csc(N)n1)C(=O)O` [CEFIDEROCOL], the MIC in [7] was 4 µg/mL (≈ 5.32 µM); in data set [8], 4 µg/mL (≈ 5.32 µM); in data set [9] it was 2 µg/mL (≈ 2.66 µM); in data set [10], 1 µg/mL (≈ 1.33 µM); in [11] it was 0.25 µg/mL (≈ 0.332 µM); in data set [12], > 64 µg/mL. The MIC in [13] turned out to be 2 µg/mL (≈ 2.66 µM); in data set [14], 32 µg/mL (≈ 42.5 µM); in data set [15], 4 µg/mL (≈ 5.32 µM); in data set [16], 2 µg/mL (≈ 2.66 µM).
For `CCC(CN)=C1CN(c2nc(Oc3cnc(C(C)(C)O)nc3)nc3[nH]c4c(NC)cc(F)cc4c23)C1`, the MIC in data set [1] was 0.5 µg/mL (≈ 1.02 µM); in [2], > 16 µg/mL; in data set [3], 1 µg/mL (≈ 2.03 µM); in data set [4], < 0.008 µg/mL; in data set [5] it was < 0.008 µg/mL.

What is called MIC is the lowest concentration found to suppress growth. In general, inhibition refers to how much of the control response was suppressed. For orientation: IC50 means the point on the concentration scale where inhibition reaches its midpoint.
